How the values were obtained:
Rattus norvegicus [1] = assay: Anticonvulsant activity in rat assessed as protection against maximal electric shock-induced seizures at 40 mg/kg, ip; format: functional; conditions: route intraperitoneal
How it was run: (§1)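 Rats dosed i.p.: test agents at 40 mg/kg, with a propylene glycol group at 0.5 mL. Maximal electroshock (MES) seizure test, scored as % seizure protection.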

[2] = Toxicity in ip dosed rat; format: organism-based; conditions: in vivo
Rattus norvegicus [3] = assay: Toxicity in rat assessed as time spent on rotarod at 40 mg/kg, ip by rotarod test; format: organism-based; set-up: dose 40 mg/kg, route intraperitoneal; conditions: in vivo
How it was run: (§2)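 Rats dosed i.p.: test agents at 40 mg/kg, with a propylene glycol group at 0.5 mL. Rotarod performance test, recorded as mean time in seconds on the rod.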

Rattus norvegicus [4] = assay: Anticonvulsant activity in rat assessed as protection against maximal electric shock-induced seizures at 0.5 mL, ip; format: functional; how it was run: as §1
Rattus norvegicus [5] = assay: Toxicity in rat assessed as time spent on rotarod at 0.5 mL, ip by rotarod test; format: organism-based; conditions: in vivo; how it was run: as §2

| SMILES | Activity (Rattus norvegicus [1]) | LD50 [2] | Time (Rattus norvegicus [3]) | Activity (Rattus norvegicus [4]) | Time (Rattus norvegicus [5]) |
| --- | --- | --- | --- | --- | --- |
| O=C1C(Cl)C(c2ccc(O)cc2O)N1c1nnc(Cn2c3ccccc3c3ccccc32)o1 (stereo not drawn) | 50% | > 1000 mg/kg | 106.4 s |  |  |
| CN(C)c1ccc(C2C(Cl)C(=O)N2c2nnc(Cn3c4ccccc4c4ccccc43)s2)cc1 (stereo not drawn) | 50% | > 1000 mg/kg | 106 s |  |  |
| Brc1ccccc1/C=N/c1nnc(Cn2c3ccccc3c3ccccc32)o1 | 30% | > 1000 mg/kg | 110.8 s |  |  |
| Oc1ccc(/C=N/c2nnc(Cn3c4ccccc4c4ccccc43)s2)cc1 | 40% | > 1000 mg/kg | 108.8 s |  |  |
| Oc1ccc(/C=N/c2nnc(Cn3c4ccccc4c4ccccc43)s2)c(O)c1 | 50% | > 1000 mg/kg | 108.6 s |  |  |
| O=C1C(Cl)C(c2ccccc2Br)N1c1nnc(Cn2c3ccccc3c3ccccc32)s1 (stereo not drawn) | 80% | > 1000 mg/kg | 98 s |  |  |
| O=C1CSC(c2ccc(O)cc2O)N1c1nnc(Cn2c3ccccc3c3ccccc32)s1 (stereo not drawn) | 70% | > 1000 mg/kg | 102.2 s |  |  |
| O=C1CSC(c2ccc(O)cc2)N1c1nnc(Cn2c3ccccc3c3ccccc32)o1 (stereo not drawn) | 60% | > 1000 mg/kg | 104.6 s |  |  |
| O=C1CSC(c2ccc(O)cc2O)N1c1nnc(Cn2c3ccccc3c3ccccc32)o1 (stereo not drawn) | 60% | > 1000 mg/kg | 104.4 s |  |  |
| COc1cc(C2SCC(=O)N2c2nnc(Cn3c4ccccc4c4ccccc43)s2)ccc1O (stereo not drawn) | 70% | > 1000 mg/kg | 98.8 s |  |  |
| CN(C)c1ccc(C2SCC(=O)N2c2nnc(Cn3c4ccccc4c4ccccc43)s2)cc1 (stereo not drawn) | 60% | > 1000 mg/kg | 104 s |  |  |
| O=C1CSC(c2ccccc2Br)N1c1nnc(Cn2c3ccccc3c3ccccc32)s1 (stereo not drawn) | 90% | > 1600 mg/kg | 96 s |  |  |
| Oc1ccc(/C=N/c2nnc(Cn3c4ccccc4c4ccccc43)o2)cc1 | 20% | > 1000 mg/kg | 116.4 s |  |  |
| O=C1C(Cl)C(c2ccc(O)cc2)N1c1nnc(Cn2c3ccccc3c3ccccc32)s1 (stereo not drawn) | 60% | > 1000 mg/kg | 102 s |  |  |
| O=C1C(Cl)C(c2ccc(O)cc2O)N1c1nnc(Cn2c3ccccc3c3ccccc32)s1 (stereo not drawn) | 50% | > 1000 mg/kg | 102.2 s |  |  |
| COc1cc(/C=N/c2nnc(Cn3c4ccccc4c4ccccc43)s2)ccc1O | 50% | > 1000 mg/kg | 106.8 s |  |  |

| SMILES | Activity (Rattus norvegicus [1]) | LD50 [2] | Time (Rattus norvegicus [3]) | Activity (Rattus norvegicus [4]) | Time (Rattus norvegicus [5]) |
| --- | --- | --- | --- | --- | --- |
| CN(C)c1ccc(/C=N/c2nnc(Cn3c4ccccc4c4ccccc43)s2)cc1 | 40% | > 1000 mg/kg | 110.2 s |  |  |
| COc1cc(C2C(Cl)C(=O)N2c2nnc(Cn3c4ccccc4c4ccccc43)o2)ccc1O (stereo not drawn) | 50% | > 1000 mg/kg | 102.4 s |  |  |
| COc1cc(C2SCC(=O)N2c2nnc(Cn3c4ccccc4c4ccccc43)o2)ccc1O (stereo not drawn) | 70% | > 1000 mg/kg | 102.8 s |  |  |
| Oc1ccc(/C=N/c2nnc(Cn3c4ccccc4c4ccccc43)o2)c(O)c1 | 30% | > 1000 mg/kg | 114.8 s |  |  |
| COc1cc(/C=N/c2nnc(Cn3c4ccccc4c4ccccc43)o2)ccc1O | 30% | > 1000 mg/kg | 112.2 s |  |  |
| CN(C)c1ccc(/C=N/c2nnc(Cn3c4ccccc4c4ccccc43)o2)cc1 | 20% | > 1000 mg/kg | 114 s |  |  |
| CN(C)c1ccc(C2C(Cl)C(=O)N2c2nnc(Cn3c4ccccc4c4ccccc43)o2)cc1 (stereo not drawn) | 40% | > 1000 mg/kg | 100.2 s |  |  |
| O=C1C(Cl)C(c2ccccc2Br)N1c1nnc(Cn2c3ccccc3c3ccccc32)o1 (stereo not drawn) | 60% | > 1000 mg/kg | 98.8 s |  |  |
| CN(C)c1ccc(C2SCC(=O)N2c2nnc(Cn3c4ccccc4c4ccccc43)o2)cc1 (stereo not drawn) | 60% | > 1000 mg/kg | 104.2 s |  |  |
| O=C1CSC(c2ccccc2Br)N1c1nnc(Cn2c3ccccc3c3ccccc32)o1 (stereo not drawn) | 70% | > 1000 mg/kg | 96.6 s |  |  |
| O=C1CSC(c2ccc(O)cc2)N1c1nnc(Cn2c3ccccc3c3ccccc32)s1 (stereo not drawn) | 60% | > 1000 mg/kg | 100.6 s |  |  |
| Brc1ccccc1/C=N/c1nnc(Cn2c3ccccc3c3ccccc32)s1 | 60% | > 1000 mg/kg | 106.8 s |  |  |
| O=C1C(Cl)C(c2ccc(O)cc2)N1c1nnc(Cn2c3ccccc3c3ccccc32)o1 (stereo not drawn) | 40% | > 1000 mg/kg | 104.6 s |  |  |
| COc1cc(C2C(Cl)C(=O)N2c2nnc(Cn3c4ccccc4c4ccccc43)s2)ccc1O (stereo not drawn) | 70% | > 1000 mg/kg | 102.4 s |  |  |
| O=C(CCCN1CCC(O)(c2ccc(Cl)cc2)CC1)c1ccc(F)cc1 [HALOPERIDOL] |  |  |  | 0% |  |
| CC(O)CO (stereo not drawn) [PROPYLENE GLYCOL] |  |  |  | 0% | 120 s |

Source: ChEMBL document CHEMBL1177859, “Synthesis and antipsychotic and anticonvulsant activity of some new substituted oxa/thiadiazolylazetidinonyl/thiazolidinonylcarbazoles” (Eur J Med Chem, 2010)
